Experimental data reported in ChEMBL document CHEMBL1142454, “Synthesis and evaluation of novel 4-amino-4,6-androstadiene-3,17-dione: an analog of formestane” (2008).

Key:
Design in all cases: scale not given: the % may be the effect or the level left
SN12C = assay: Antitumor activity against human SN12C cells assessed as reduction of cell growth at 10 uM after 48 hrs by SRB assay; format: functional
In short: (§1)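 NCI 60-cell-line primary screen, single dose 10^-5 M (final). Cells grown in RPMI 1640 with 5% FBS and 2 mM L-glutamine, seeded at 5000–40,000 cells/well and preincubated 24 h at 37 °C, 5% CO2. Compound is dissolved in DMSO, diluted in medium with gentamicin, and exposed 48 h. Cells are fixed with 10% TCA (final) and stained with 0.4% SRB; absorbance is read at 515 nm. Readout is growth percentage.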

SR = assay: Antitumor activity against human SR cells assessed as reduction of cell growth at 10 uM after 48 hrs by SRB assay; format: functional
In short: (§2)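 NCI-60 one-dose primary screen at 10^-5 M final. Cells grown in RPMI 1640 with 5% FBS and 2 mM L-glutamine, plated at 5000–40,000 cells/well and preincubated 24 h at 37 °C, 5% CO2. Drug stocks in DMSO, diluted in medium with gentamicin. Exposure 48 h, then fixed in situ with TCA (10% final) for 60 min at 4 °C. Stained with 0.4% SRB in 1% acetic acid, bound dye solubilized in 10 mM trizma base, absorbance read at 515 nm. Reported as mean growth percent; negative values indicate cell kill.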

NCI-H522 = assay: Antitumor activity against human NCI-H522 cells assessed as reduction of cell growth at 10 uM after 48 hrs by SRB assay; format: functional; in short: as §1
MCF7 [1] = assay: Antitumor activity against human MCF7 cells assessed as reduction of cell growth at 10 uM after 48 hrs by SRB assay; format: functional; in short: as §1
MDA-MB-435 = assay: Antitumor activity against human MDA-MB-435 cells assessed as reduction of cell growth at 10 uM after 48 hrs by SRB assay; format: functional; in short: as §1
NCI-H226 = assay: Antitumor activity against human NCI-H226 cells assessed as reduction of cell growth at 10 uM after 48 hrs by SRB assay; format: functional; in short: as §1
KM12 = assay: Antitumor activity against human KM12 cells assessed as reduction of cell growth at 10 uM after 48 hrs by SRB assay; format: functional; in short: as §1
CCRF-CEM = assay: Antitumor activity against human CCRF-CEM cells assessed as reduction of cell growth at 10 uM after 48 hrs by SRB assay; format: functional; in short: as §1
U-251 = assay: Antitumor activity against human U251 cells assessed as reduction of cell growth at 10 uM after 48 hrs by SRB assay; format: functional; in short: as §2
MOLT-4 = assay: Antitumor activity against human MOLT-4 cells assessed as reduction of cell growth at 10 uM after 48 hrs by SRB assay; format: functional; in short: as §1
HL-60(TB) = assay: Antitumor activity against human HL-60(TB) cells assessed as reduction of cell growth at 10 uM after 48 hrs by SRB assay; format: functional; in short: as §1
PC-3 = assay: Antitumor activity against human PC-3 cells assessed as reduction of cell growth at 10 uM after 48 hrs by SRB assay; format: functional; in short: as §1
SK-MEL-2 = assay: Antitumor activity against human SK-MEL-2 cells assessed as reduction of cell growth at 10 uM after 48 hrs by SRB assay; format: functional; in short: as §1
SK-MEL-28 = assay: Antitumor activity against human SK-MEL-28 cells assessed as reduction of cell growth at 10 uM after 48 hrs by SRB assay; format: functional; in short: as §1
CAKI-1 = assay: Antitumor activity against human Caki-1 cells assessed as reduction of cell growth at 10 uM after 48 hrs by SRB assay; format: functional; in short: as §1
TK-10 = assay: Antitumor activity against human TK-10 cells assessed as reduction of cell growth at 10 uM after 48 hrs by SRB assay; format: functional; in short: as §2
M14 = assay: Antitumor activity against human M14 cells assessed as reduction of cell growth at 10 uM after 48 hrs by SRB assay; format: functional; in short: as §1
EKVX = assay: Antitumor activity against human EKVX cells assessed as reduction of cell growth at 10 uM after 48 hrs by SRB assay; format: functional; in short: as §1
T47D = assay: Antitumor activity against human T47D cells assessed as reduction of cell growth at 10 uM after 48 hrs by SRB assay; format: functional; in short: as §2
HCT-15 = assay: Antitumor activity against human HCT-15 cells assessed as reduction of cell growth at 10 uM after 48 hrs by SRB assay; format: functional; in short: as §1
SK-OV-3 = assay: Antitumor activity against human SKOV3 cells assessed as reduction of cell growth at 10 uM after 48 hrs by SRB assay; format: functional; in short: as §1
HOP-62 = assay: Antitumor activity against human HOP-62 cells assessed as reduction of cell growth at 10 uM after 48 hrs by SRB assay; format: functional; in short: as §1
LOX IMVI = assay: Antitumor activity against human LOXIMVI cells assessed as reduction of cell growth at 10 uM after 48 hrs by SRB assay; format: functional; in short: as §1
OVCAR-5 = assay: Antitumor activity against human OVCAR5 cells assessed as reduction of cell growth at 10 uM after 48 hrs by SRB assay; format: functional; in short: as §1
A549 = assay: Antitumor activity against human A549/ATCC cells assessed as reduction of cell growth at 10 uM after 48 hrs by SRB assay; format: functional; in short: as §1
OVCAR-3 = assay: Antitumor activity against human OVCAR-3 cells assessed as reduction of cell growth at 10 uM after 48 hrs by SRB assay; format: functional; in short: as §1
NCI-H23 = assay: Antitumor activity against human NCI-H23 cells assessed as reduction of cell growth at 10 uM after 48 hrs by SRB assay; format: functional; in short: as §1
[2] = Antitumor activity against human 786-O cells assessed as reduction of cell growth at 10 uM after 48 hrs by SRB assay; format: functional, 786-0; in short: as §1
HOP-92 = assay: Antitumor activity against human HOP-92 cells assessed as reduction of cell growth at 10 uM after 48 hrs by SRB assay; format: functional; in short: as §1
MCF7 [3] = assay: Antitumor activity against human doxorubicin-resistant MCF7 cells assessed as reduction of cell growth at 10 uM after 48 hrs by SRB assay; format: functional; in short: as §2
OVCAR-4 = assay: Antitumor activity against human OVCAR4 cells assessed as reduction of cell growth at 10 uM after 48 hrs by SRB assay; format: functional; in short: as §1
[4] = Antitumor activity against human Hs 578T cells assessed as reduction of cell growth at 10 uM after 48 hrs by SRB assay; format: functional; in short: as §1
ACHN = assay: Antitumor activity against human ACHN cells assessed as reduction of cell growth at 10 uM after 48 hrs by SRB assay; format: functional; in short: as §1
MDA-MB-231 = assay: Antitumor activity against human MDA-MB-231/ATCC cells assessed as reduction of cell growth at 10 uM after 48 hrs by SRB assay; format: functional; in short: as §1
SW-620 = assay: Antitumor activity against human SW620 cells assessed as reduction of cell growth at 10 uM after 48 hrs by SRB assay; format: functional; in short: as §2
A498 = assay: Antitumor activity against human A-498 cells assessed as reduction of cell growth at 10 uM after 48 hrs by SRB assay; format: functional; in short: as §1
RXF 393 = assay: Antitumor activity against human RXF 393 cells assessed as reduction of cell growth at 10 uM after 48 hrs by SRB assay; format: functional; in short: as §1
COLO 205 = assay: Antitumor activity against human COLO205 cells assessed as reduction of cell growth at 10 uM after 48 hrs by SRB assay; format: functional; in short: as §1

Molecule `C[C@]12CCC(=O)C(Oc3ccccc3)=C1CC[C@@H]1[C@@H]2CC[C@]2(C)C(=O)CC[C@@H]12` has an Activity (SN12C) of 90.07%, an Activity (SR) of 66.91% and an Activity (NCI-H522) of 87.31%. For the same molecule, the Activity (MCF7 [1]) was 103.22%, the Activity (MDA-MB-435) was 113.61% and the Activity (NCI-H226) was 96.55%. It also gave an Activity (KM12) of 115.72%, an Activity (CCRF-CEM) of 90.45% and an Activity (U-251) of 91.35%. It also gave an Activity (MOLT-4) of 105.63%, an Activity (HL-60(TB)) of 105.95% and an Activity (PC-3) of 89.25%. The Activity (SK-MEL-2) was 82.37%, the Activity (SK-MEL-28) was 119.81% and the Activity (CAKI-1) was 112.48%. For the same molecule, the Activity (TK-10) was 122.99%, the Activity (M14) was 102.62% and the Activity (EKVX) was 104.06%. For the same molecule, the Activity (T47D) was 116.7%, the Activity (HCT-15) was 94.74% and the Activity (SK-OV-3) was 117.4%. It also gave an Activity (HOP-62) of 106.47%, an Activity (LOX IMVI) of 101.44% and an Activity (OVCAR-5) of 97.47%. For the same molecule, the Activity (A549) was 100.25%, the Activity (OVCAR-3) was 121.39% and the Activity (NCI-H23) was 97.57%. The Activity [2] was 100.78%, the Activity (HOP-92) was 87.06% and the Activity (MCF7 [3]) was 90.34%. For the same molecule, the Activity (OVCAR-4) was 100.72%, the Activity [4] was 103.5% and the Activity (ACHN) was 105.72%. It also gave an Activity (MDA-MB-231) of 109.86%, an Activity (SW-620) of 120.45% and an Activity (A498) of 103%. It also gave an Activity (RXF 393) of 107.93% and an Activity (COLO 205) of 115.44%.
